Source: PubChem (several laboratories)
L major viab = reduces viability of Leishmania major promastigotes; 200,000 compounds, 9% hits; AID 1063; resazurin fluorescence viability; inhibition, % at 10 µM; in the data active means inhibition above about 50%;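 further: promastigotes grown with compound for 44 hours at 28 °C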
WT yeast gro inh = growth inhibition of WT yeast, mitochondrial fusion screen | mitochondrial fusion phenotypic screen, WT strain | inhibition, % at 10 µM | 190,000 compounds, 2.1% hits | AID 1362; in the data active means inhibition above about 58%; tested in S. cerevisiae
Diaph inh CS = counter-screen for diaphorase-based assays: diaphorase inhibitors and chemical oxidizers | inhibition, % at 20 µM | 190,000 compounds, 0.69% hits | diaphorase resazurin-to-resorufin fluorescence, NADH, 16 min; bacterial (C. kluyveri) enzyme, not human | AID 1217;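 active means primary screen inhibition at 20 µM above a set limit, cut at about 50% in these data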;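 further: plate controls were DMSO with full reaction for no effect and wells lacking NADH for full effect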
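material = Clostridium kluyveri diaphorase enzyme | amount = 0.14 U/mL diaphorase, enzyme working solution | schedule = incubation 16 min, room temperature | detection = fluorescence of resorufin formed from resazurin, Ex 544/Em 590 nm | benchmarks = positive control minus NADH, DMSO neutral control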
Diaphorase act = activates diaphorase or chemically reduces, flagging diaphorase assay artifacts; Diaphorase/resazurin coupled assay, resorufin fluorescence, 16 min; stronger effect = higher value; 1 = vehicle wells, 0 = NADH-free wells; activation factor at 20 µM; 190,000 compounds, 0.005% hits;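 active means diaphorase activity raised at least twofold by the compound at 20 µM; inactive means activation factor below 2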
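Test system: Clostridium kluyveri diaphorase, purified enzyme; input: enzyme 0.07 U/mL final; buffer or medium: 50 mM HEPES pH 7.4 with 4.542 mM MgCl2, 0.005% Tween 20; also added: 0.114 mM NADH and 0.1 mM resazurin, final amounts; schedule: 16 min enzyme reaction, ambient temperature; technique: fluorescence of resorufin, 544 nm excitation, 590 nm emission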
KCC2 mod = modulates chloride dependent transport by human KCC2. Q9H2X9. KCC2 cells, thallium flux FluoZin-2 fluorescence. B-score of Tl+ flux slope (higher = more flux/activation; lower = inhibition) at 10 µM. 190,000 compounds, 2.2% hits. AID 1456;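 active means thallium flux slope and its plate-corrected score both differing from the plate sample mean at a set confidence after two filtering rounds, in either direction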;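 further: slope of fluorescence scaled to starting intensity during 10 to 20 s after thallium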
ROMK primary = modulators of human ROMK potassium channel. P48048. Tet-inducible ROMK, thallium flux fluorescence; actives lie on both sides. B-score at 10 µM. 130,000 compounds, 2% hits. AID 1918;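 active means signal ratio slope over the read window, or its plate-corrected B-score, at least 3 SD from the plate mean, either direction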;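 further: B-score of the F/F0 ratio slope over 7 to 12 s after thallium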
Target sequence (P48048 whole entry, looked up): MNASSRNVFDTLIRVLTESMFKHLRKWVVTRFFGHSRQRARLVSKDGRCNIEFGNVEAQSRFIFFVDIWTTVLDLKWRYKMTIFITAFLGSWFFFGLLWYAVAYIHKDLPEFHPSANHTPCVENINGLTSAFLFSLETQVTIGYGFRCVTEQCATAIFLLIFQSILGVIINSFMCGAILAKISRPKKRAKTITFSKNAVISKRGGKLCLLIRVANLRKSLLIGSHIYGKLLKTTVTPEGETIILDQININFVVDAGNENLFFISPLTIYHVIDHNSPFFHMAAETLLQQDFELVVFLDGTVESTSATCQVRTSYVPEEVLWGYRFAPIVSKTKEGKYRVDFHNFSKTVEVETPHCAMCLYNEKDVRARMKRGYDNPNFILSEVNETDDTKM
* hit, by the source's call; . = no result given. Rows were chosen to be rich in hits. Some 12% of all compounds tested hit in one or more screens of this group.

SMILES	L major viab	WT yeast gro inh	Diaph inh CS	Diaphorase act	KCC2 mod	ROMK primary
O=C1C2C3c4ccccc4C(c4ccccc43)C2C(=O)N1c1cccnc1 (stereo not given)	51*	1	-2	1	0.12	0.8
S=c1[nH]nc(-c2cc3ccccc3o2)n1Cc1ccccc1	-1	65*	40	0.6	28*	-0.83
CCOC(=O)c1cnc(-c2ccccc2)nc1-c1ccccc1	24	65*	14	0.9	.	0.058
O=C(/C=C/c1ccco1)Nc1ccccc1N1CCCCC1	18	70*	37	0.6	0.2	0.51
O=C(CS(=O)(=O)Cc1ccccc1)Nc1ccc(S(=O)(=O)N2CCCCCC2)cc1	52*	-3	21	0.8	-0.94	.
CC(C)C(NC(=O)OCc1ccccc1)C(=O)NCc1ccc(C(=O)O)cc1 (stereo not given)	-2	-8	3	1	1.7	-0.57
CCOC(=O)CC1=C(C(=O)OCC)C(c2ccc(C)o2)C(C#N)=C(N)O1 (stereo not given)	8	-15	8	0.9	.	.
Cc1cccc(NC(=S)N2CCCCC2c2cccnc2)c1C (stereo not given)	.	.	.	.	1.2	.
NNC(=O)c1csc(-c2cccc(C(F)(F)F)c2)n1	-10	6	48	0.5	0.26	-0.46
CCCCCC(=O)Nc1cc(N(C)C)nc2ccccc12	27	64*	-8	1.1	-0.35	.
Cc1ccc(C2C3CN(C(C)C)CC=C3C(C#N)=C(N)C2(C#N)C#N)cc1 (stereo not given)	.	4	19	0.8	.	-4.3*
CN(C)CCOC(c1ccccc1)c1ccccc1	7	-1	14	0.9	.	.
NC(N)=N/N=C/c1ccc(OCc2ccccc2)cc1	101*	19	-16	1.2	.	.
COc1ccc(Cn2c(O)c(C=Nc3ccc(C)cc3)c3ccccc3c2=O)cc1	92*	-3	1	1	0.29	.
Cc1cccc(C(=O)Oc2ccc(/C=N/NC(=O)Cc3ccc([N+](=O)[O-])cc3)cc2)c1	50*	6	3	1	1.3	.
O=C(COC(=O)C1CC2C=CC1C2)Nc1ccccc1F (stereo not given)	-2	8	12	0.9	0.71	.
CCC(=O)Nc1cccc(NC(=S)NC(=O)c2cc3ccccc3o2)c1	11	-2	-11	1.1	3.8	.
CC(C)c1ccc(Nc2nc(NCc3ccco3)nc(N3CCOCC3)n2)cc1	42	58*	20	0.8	.	-0.33
CCC(C)C(=O)Nc1nc(C)c(-c2csc(Nc3ccccc3OC)n2)s1 (stereo not given)	99*	23	20	0.8	-2.4	.
COc1ccc(CC(=O)OC(C)CN2CCOCC2)cc1 (stereo not given)	-4	9	11	0.9	0.5	.
CCNc1nc(NCC)nc(Oc2ccc(OCC)nn2)n1	-8	5	14	0.9	-0.74	.
CCOC(=O)c1c(NC(=O)COC(=O)c2ccccn2)sc2c1CCC2	47	-4	24	0.8	0	.
O=C(COc1ccc(F)cc1)N(c1ccccn1)C1CCCCC1	-2	6	6	0.9	-0.35	0.5
CC1CC(C)CN(CCCNC(=O)Cn2ncn3cccc3c2=O)C1 (stereo not given)	-4	-4	10	0.9	0.89	1.5
Cc1ccc(SC(C)C(=O)Nc2ccccc2-c2ccccc2)cc1 (stereo not given)	16	78*	8	0.9	0.37	0.51
SMILES	L major viab	WT yeast gro inh	Diaph inh CS	Diaphorase act	KCC2 mod	ROMK primary
CC(=O)OCc1cc(-c2nc3ccccc3[nH]c2=O)nn1-c1ccc(Cl)cc1	.	.	.	.	0.036	.
CC1=CC(C)(C)Nc2ccc(OC(=O)c3cccnc3)cc21	101*	-1	4	1	-0.61	0.43
COC(=O)c1ccc(NC(=O)CN(Cc2ccc(Cl)cc2)S(C)(=O)=O)cc1	100*	6	12	0.9	-0.17	.
COc1ccc(-c2csc3nc(C)nc(N4CCC(C)CC4)c23)cc1OC	90*	63*	14	0.9	0.59	1.8
O=C(Nc1ccccc1)c1ccc(Nc2c([N+](=O)[O-])cc([N+](=O)[O-])c3ccccc23)cc1	78*	0	23	0.8	0.11	.
CCOC(=O)c1nc(-c2ccc(OC)c(OC)c2)no1	-6	4	10	0.9	2.1	-0.57
O=C(O)c1ccc(N/N=C/c2cn(Cc3ccccc3F)c3ccccc23)cc1	.	.	.	.	-2	0.43
O=S(=O)(c1ccccc1)c1cnc(-c2ccccc2)nc1N1CCCCC1	24	58*	8	0.9	-0.31	0.16
COC(=O)c1ccc(NC(=O)CN2CCN(S(=O)(=O)c3cc(Cl)ccc3OC)CC2)cc1	99*	3	31	0.7	.	0.97
CCCCCCCOC1(c2ccccc2)OC(=O)c2ccccc21 (stereo not given)	-1	55	16	0.8	-0.14	-0.22
CCc1ccc(N2CC(C(=O)N/N=C/c3cc([N+](=O)[O-])ccc3O)CC2=O)cc1 (stereo not given)	47	-34	51*	0.5	-2	-0.36
CC(=O)N1CCN(S(=O)(=O)c2cccc(C(=O)Nc3nc4c(s3)CCCC4)c2)CC1	5	-1	13	0.9	1.4	0.017
N#CC1=C2SCCN2C(=O)C(C#N)C12CCCCC2 (stereo not given)	-6	7	11	0.9	.	0.011
O=c1[nH]c(Cc2ccc(F)cc2)nc2scc(-c3ccc(F)cc3)c12	24	9	14	0.9	1	.
CCOC(=O)c1ccc(N2NC(=O)/C(=C/c3ccc(OC(=O)c4ccco4)c(OC)c3)C2=O)cc1	61*	16	14	0.9	0.071	-2.6
COc1ccc2c(C)cc(SCC(=O)NCCN3C(=O)CSC3=O)nc2c1	-6	3	17	0.8	0.66	.
CCc1cccc(C)c1NC(=S)N(CCN(C)C)C(C)c1ccco1 (stereo not given)	.	.	.	.	-0.68	.
Nc1oc2ccccc2c(=O)c1C=O	-6	-17	4	1	1.2	0.7
COc1cccc(NC(=S)N(CCc2c(C)[nH]c3ccc(C)cc23)Cc2cccs2)c1	78*	21	-5	1.1	0.87	0.055
CCN(CC)S(=O)(=O)c1cccc(NC(=O)c2cc(-c3cccs3)nn2-c2ccccc2)c1	98*	-8	16	0.8	-0.89	0.02
S=C(NC1CCCCC1)N1CCn2cccc2C1c1ccncc1 (stereo not given)	0	-4	11	0.9	-1.3	-0.94
CN1C(=O)NC(c2ccccc2)(C(F)(F)F)S/C1=C(/C#N)c1nnc(N2CCOCC2)n1-c1ccccc1 (stereo not given)	-5	-3	8	0.9	-0.45	-0.018
COc1ccc(C2C(Oc3ccccc3)C(=O)N2c2cc(C)ccc2C)cc1OC (stereo not given)	3	.	20	0.8	-0.023	.
O=C(Nc1nc(-c2ccccc2)c(-c2ccccc2)o1)c1ccc(F)cc1	20	17	16	0.8	.	.
